PGC1a Ac signal = raises PGC1a acetylation signal in U2OS cells | 350,000 tested, 0.21% active | U2OS PGC1a acetylation AlphaScreen, overnight | AID 651723 | activation, % at 15.6 µM;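 active means every replicate reaching activation of at least 50%, whatever the mean replicate activation; inconclusive means replicates that disagree or another doubt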;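 further: hits raise the AlphaScreen acetylation signal above neutral controls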
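System: Flag-PGC1a/GCN5 U2OS cells | Quantity: 7000 cells/well | Times: Overnight compound treatment, 37 °C | Measured by: AlphaScreen proximity luminescence, anti-acetyl-lysine antibody | Dosing: One concentration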
Hep G6PC suppr = PGC-1a acetylation activator altering hepatocyte G6PC expression. 240 tested, under 10 active. primary mouse hepatocytes, G6PC mRNA qPCR, forskolin. G6PC suppression (normalized activity, % of positive control; higher = more suppression), % at 26 µM. AID 743463. shares compounds with PGC1a Ac signal;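 active means dose curves showing G6PC suppression whose half-maximal dose is at most twice the top valid dose; inconclusive means flat curves with moderate negative activity, or unreliable fits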;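 further: G6PC expression relative to GAPDH housekeeping gene as delta delta Ct; 0% = median of neutral control wells and 100% = median of positive control wells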
Hep PCK1 suppr = hepatocyte PCK1 expression change via PGC-1a acetylation activation; shares compounds with PGC1a Ac signal; primary mouse hepatocytes, PCK1 mRNA qPCR, forskolin-stimulated; PCK1 expression decrease, unspecified at 26 µM; 230 tested, under 10 active; AID 743465;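 active means compounds lowering PCK1 expression whose fitted half-maximal concentration is at most twice the top tested dose; inconclusive means flat fit with moderate opposite-direction effect, or poor fit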;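 further: values are delta delta Ct of PCK1 relative to GAPDH; higher delta delta Ct means lower PCK1 expression so positive values indicate hits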
PGC1a hep suppr = hepatocyte PGC-1a expression change via PGC-1a acetylation activation | shares compounds with PGC1a Ac signal | primary mouse hepatocytes, PGC-1a mRNA qPCR, forskolin; top dose 26 µM | max activity (PGC-1a expression decrease), % | 240 tested, under 10 active | AID 743467;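 active means compound lowering PGC-1a expression with fitted half-maximal concentration at most twice its top tested dose; inconclusive means flat curve with moderate opposite-direction effect, or poor fit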;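 further: 0% = neutral control wells median and 100% = positive control wells median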
* = called active by the depositor; i = inactive; u = inconclusive; x = no result given; [ ] = dose if it differs, or a comment. The list is a sample of the results.

SMILES	PGC1a Ac signal	Hep G6PC suppr	Hep PCK1 suppr	PGC1a hep suppr
Cc1cccc(CCN(CC(=O)NC(C)(C)C)C(=O)c2csnn2)c1	-46.7	x	x	x
C[C@@H]1CN([C@H](C)CO)C(=O)c2cc(C#CC(C)(C)O)cnc2O[C@H]1CN(C)C(=O)c1ccccc1F	-50.4	x	x	x
CC(C)C#Cc1ccc([C@@H]2[C@H]3CN(C(=O)NC4CCCC4)CC(=O)N3[C@H]2CO)cc1	-48.3	x	x	x
C[C@@H]1CN([C@@H](C)CO)C(=O)c2cc(C#CCN(C)C)cnc2O[C@H]1CN(C)Cc1ccc(F)cc1	-48.5	x	x	x
CCOc1ccc(N2C(=O)Cc3ccccc3C2=O)cc1	-43.2	x	x	x
CC(C)N1CCc2c(sc(NC(=O)C3CCCCC3)c2C(N)=O)C1	-43.7	x	x	x
CCCc1cc2c(cc1N(C)S(=O)(=O)c1ccccc1)OCO2	u	18.3	152	117.1
Cc1nc(SCC(=O)OCc2ccccc2)c(C#N)c(-c2ccccc2)c1C(=O)Nc1ccccc1	56.9*	x	x	x
COC(=O)C12OCC34C(CC5C(C)=C(O)C(=O)CC5(C)C3C(O)C1O)OC(=O)C(OC(=O)C=C(C)C)C24 (configuration not stated)	-48.5	x	x	x
O=C(NC(=S)Nc1ccccc1N1CCCC1)c1cccs1	-50.8	x	x	x
COC(=O)C[C@H]1c2cc(C(F)(F)F)ccc2S(=O)(=O)N1Cc1ccc(OC)cc1	105.6*	29.1	69.8	68.0
COC(=O)/C(=C\Nc1cccc(Cl)c1C)c1ncc(C(F)(F)F)cc1Cl	-41.3	x	x	x
CCN=C(N/N=C/c1ccc([N+](=O)[O-])cc1)SC	59.3*	x	x	x
NC(=O)c1oc2ccccc2c1NC(=O)C1CC(=O)N(c2ccccc2)C1 (configuration not stated)	-42.1	x	x	x
CC(c1ccccc1)N1CCN(C(=O)CCl)CC1 (configuration not stated)	-47.8	x	x	x
CCn1cnc2cc(NCc3ccc(N(C)C)cc3)ccc21	-40.1	243.4	x	u
C=CCn1c(SCC(=O)NCc2ccccc2)nnc1-c1ccccc1O	-57.8	x	x	x
CC(=O)c1ccc(OCC(=O)OCC(=O)Nc2sccc2C(N)=O)cc1	56.2*	8.7	16.9[8 µM]	58.1
Cc1ccc(-c2ccc3c(c2)O[C@@H](CN(C)C(=O)C2CCCCC2)[C@H](C)CN([C@H](C)CO)S3(=O)=O)cc1	-41.6	x	x	x
CN(C)S(=O)(=O)N1CCC(Cc2ccccc2)CC1	61.5*	x	x	x
Cc1ccc(NC(=O)CN2CCC(NC(=O)Cc3ccccc3)CC2)c(C)c1	141.4*	22.7	13.5	37.8
COc1cc(CN2CCC(C(=O)NCCC(C)C)CC2)ccc1OCc1ccccc1	u	908.9	178	55.7
C[C@@H]1CN([C@H](C)CO)C(=O)c2cc(C3=CCCCC3)cnc2O[C@@H]1CN(C)Cc1ccccc1	-43.8	x	x	x
COc1ccc(S(=O)(=O)N2CCCCN3[C@@H](CO)[C@@H](c4ccc(C5=CCCCC5)cc4)[C@@H]3C2)cc1	57.3*	x	x	x
Cn1nc(-c2ccccn2)nc2c(=O)n(C)c(=O)nc1-2	-79.6	x	x	x
SMILES	PGC1a Ac signal	Hep G6PC suppr	Hep PCK1 suppr	PGC1a hep suppr
CCOc1ccc(N(C)S(=O)(=O)c2cc(-c3cc(C)no3)ccc2C(C)C)cc1	64.7*	x	x	u
COc1ccc(NCc2nnc(SCC(=O)Nc3cc(C)cc(C)c3)o2)cc1	-51.9	x	x	x
CC1=CC(C)(C)N2C(=O)C3(SCC(=O)N3c3ccc(F)cc3)c3cc(C)cc1c32 (configuration not stated)	93.0*	x	x	x
O=C(C[C@@H]1C=C[C@@H](NC(=O)Nc2ccc(C(F)(F)F)cc2)[C@H](CO)O1)NCc1ccccn1	-43.5	x	x	x
O=C(CNC(=O)c1sc2ccccc2c1Cl)NCc1ccccc1	-52.3	x	x	x
C[C@H](CO)N1C[C@H](C)[C@H](CN(C)S(=O)(=O)c2ccccc2C#N)OCc2cnnn2CCCC1=O	-41.4	x	x	x
C=C1C(=O)C=C[C@]2(C)C[C@@H]3OC(=O)[C@](C)(O)[C@H]3C[C@@H]12	177.8*	x	x	x
CC(=O)Nc1ccc2c(CSc3nncs3)cc(=O)oc2c1	-46.9	x	x	x
CC(=O)c1c(C)oc2ccc(N(C(C)=O)S(=O)(=O)c3ccc(Cl)c([N+](=O)[O-])c3)cc12	-61.3	x	x	x
CN1CCN(CCP(=O)(c2ccccc2)c2ccccc2)CC1	-40.8	x	x	x
CCOc1ccccc1OCCn1nnc2ccccc21	53.2*	x	x	x
Cc1ccc(-n2nc3ccc(N)cc3n2)cc1	-52.1	x	x	x
Cc1nc(N2CCN(S(=O)(=O)c3ccc(F)cc3)CC2)c2c(-c3cccs3)csc2n1	82.6*	306.8	369	175.8
O=C(C1CCC1)N1CCN(S(=O)(=O)c2ccccc2)CC1	u	11.1	1.22	118.5
COc1cnc(-c2ccccn2)nc1Sc1ccc(C)cc1	-59.8	x	x	x
CC(C)NC(=O)N(C)C[C@H]1Oc2c(NS(=O)(=O)c3cn(C)cn3)cccc2C(=O)N([C@@H](C)CO)C[C@@H]1C	-44.5	x	x	x
CC1(C)OC(C)(C)/C(=C\c2ccc(OCC(N)=O)cc2)C1=O	-45.8	x	x	x
CC1CN(C2CCN(C(=O)c3cccc(Cl)c3)CC2)CC(C)O1 (configuration not stated)	-47.8	x	x	x
COCCn1c(SC(C)C(=O)Nc2ncc(Cl)cc2Cl)nc2ccccc21 (configuration not stated)	-43.6	x	x	x
O=C(C[C@@H]1C=C[C@@H](NC(=O)CN2CCOCC2)[C@H](CO)O1)NC1CCCCC1	-51.4	x	x	x
CCOc1ccc(Nc2oc(-c3ccc(Cl)cc3)nc2C#N)cc1	61.9*	-52.8[8 µM]	54.1	20.3
COC1=CC(=O)c2c(ccc3ncnc(N)c23)C1=O	-66.1	x	x	x
C[C@H](CO)N1C[C@H](C)[C@@H](CN(C)C(=O)Nc2ccc(-c3cccs3)cc2)OCc2cnnn2CCCC1=O	-45.9	x	x	x
O=C(NC1CCCN(Cc2ccc(Cl)cc2)C1)c1ccccc1C(F)(F)F (configuration not stated)	-47.2	x	x	x
c1cncc(CNc2ncnc3ccc(-c4ccoc4)cc23)c1	-55.1	x	x	x
SMILES	PGC1a Ac signal	Hep G6PC suppr	Hep PCK1 suppr	PGC1a hep suppr
CCOc1ccc(S(N)(=O)=O)cc1-c1nc2c(C(C)(C)C)nn(C)c2c(=O)[nH]1	-49.6	x	x	x
CCC(C)(CC(=O)O)CC(=O)Nc1cc(C(F)(F)F)cc(C(F)(F)F)c1 (configuration not stated)	-67.6	x	x	x
CCN(CC)CC#CCOC(c1ccccc1)c1ccccc1	-44.0	x	x	x
O=C(O)c1cc(O)c2c(c1)C(=O)c1cccc(O)c1C2=O	-67.0	x	x	x
C/C(=N\Nc1nc(C)cc(=O)[nH]1)C1CC1	-41.0	x	x	x
O=C(c1ccc(F)cc1)N(C(=O)c1ccc(F)cc1)c1ncccn1	-43.5	x	x	x
CO[C@H]1CN(C)C(=O)c2ccc(NC(=O)C3CCOCC3)cc2OC[C@@H](C)N(C)C[C@@H]1C	-52.8	x	x	x
C[C@@H]1CN([C@@H](C)CO)C(=O)Cc2cc(NC(=O)Cc3ccccc3)ccc2O[C@H]1CN(C)C(=O)Nc1ccccc1	-49.3	-2.5[23.5 µM]	17.2[23.5 µM]	32.4
CCn1c2ccccc2c2cc(/C=N/n3c(-c4cc(C)[nH]n4)n[nH]c3=S)ccc21	-40.2	x	x	x
Cc1cc(C)nc(NC(=S)Nc2ccccc2)n1	-60.0	x	x	x
COc1ccc2nc(C)cc(N/N=C/c3ccc(F)cc3)c2c1	-93.7	x	x	x
